Laboratory results as given in ChEMBL document CHEMBL4330067, “Synthesis and mechanistic studies of diketo acids and their bioisosteres as potential antibacterial agents” (Eur J Med Chem, 2019).
In brackets after ≈: the same amount, converted by molar mass. Activity calls are given as the source filed them. The rule behind the calls is not given here.

Experiments:
[1] = tested on: Mycobacterium tuberculosis; assay: Inhibition of Mycobacterium tuberculosis methionine aminopeptidase 1C at 100 uM using Met-AMC as substrate relative to control
How it was run: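 Purified MtMetAP1c (4 µM) in 50 mM Hepes pH 7.5 with 150 mM KCl and CoCl2 at three molar equivalents of enzyme. Substrate was L-Met-AMC at 50, 100 or 150 µM. Compounds came from 10 mM DMSO stocks. Percent inhibition was taken against the uninhibited control.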

[2] = Inhibition of Streptococcus pneumoniae methionine aminopeptidase 1A using Met-AMC as substrate by Dixon method
How it was run: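 Purified MetAP at 4 µM in 50 mM HEPES with 150 mM KCl and CoCl2 at 3 molar equivalents of enzyme. pH 7.5 for SpMetAP1a and EfMetAP1a, pH 8.0 for HsMetAP1b. Substrate L-Met-AMC at 50, 100 and 150 µM. Compounds (10 mM DMSO stocks) tested over 1 to 120 µM for % inhibition; Ki by Dixon method.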

Pseudomonas aeruginosa = assay: Antibacterial activity against Pseudomonas aeruginosa MTCC 2453 after 24 hrs by broth dilution assay; format: functional; conditions: MTCC 2453, 24 h
How it was run: (§1)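 Broth dilution per NCCLS in nutrient broth, serial dilutions 1000 to 7.8 µg/mL, DMSO below 4% final. Inoculum approx. 2.5×10⁶ cells/mL, 37 °C with shaking at 150 rpm for 24 h. MIC taken as the lowest concentration with no visible growth. Ciprofloxacin served as positive control.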

Salmonella typhimurium = assay: Antibacterial activity against Salmonella typhimurium MTCC 3224 after 24 hrs by broth dilution assay; format: functional, Salmonella enterica subsp. enterica serovar Typhimurium; conditions: Salmonella enterica, MTCC 3224, 24 h; how it was run: as §1
Klebsiella pneumoniae = assay: Antibacterial activity against Klebsiella pneumoniae ATCC 700603 after 24 hrs by broth dilution assay; format: functional; conditions: Klebsiella pneumoniae, 700603, 24 h; how it was run: as §1
Escherichia coli [3] = assay: Antibacterial activity against Escherichia coli ATCC 25922 after 24 hrs by broth dilution assay; format: functional; conditions: ATCC 25922, 24 h; how it was run: as §1
Escherichia coli [4] = assay: Antibacterial activity against Escherichia coli MRC17 at 512 ug/mL after 24 hrs by broth dilution assay relative to control; format: functional
How it was run: (§2)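 Multidrug-resistant E. coli isolates in Luria broth, test range 8 to 1024 µg/mL (ciprofloxacin 0.49 to 63.3 µg/mL). Inoculum 10 µL of a 1000-fold diluted 0.1 OD600 culture, incubated overnight at 37 °C. OD read at 600 nm. % inhibition = (a−b)/a×100, with media and compound-colour blanks subtracted.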

Escherichia coli [5] = assay: Antibacterial activity against Escherichia coli MRC24 at 512 ug/mL after 24 hrs by broth dilution assay relative to control; format: functional; how it was run: as §2
Escherichia coli [6] = assay: Antibacterial activity against Escherichia coli MRAE44 at 1024 ug/mL after 24 hrs by broth dilution assay; format: functional, organism-based; how it was run: as §2
Escherichia coli [7] = assay: Antibacterial activity against Escherichia coli MRAE33 after overnight incubation; format: functional; how it was run: as §2
Escherichia coli [8] = assay: Antibacterial activity against Escherichia coli MRAE44 after overnight incubation; format: functional; how it was run: as §2
Escherichia coli [9] = assay: Synergistic antibacterial activity against Escherichia coli MRA11 after 18 hrs in presence of ciprofloxacin by checkerboard method; format: functional; conditions: MRA11, 18 h
How it was run: (§3)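 Checkerboard combination with ciprofloxacin in Mueller-Hinton broth: compound 1024 to 16 µg/mL crossed with ciprofloxacin 128 to 2 µg/mL. Inoculum 5×10⁵ CFU/mL suspension, 18 h at 37 °C. Fractional inhibitory concentration index derived from the combination.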

Escherichia coli [10] = assay: Synergistic antibacterial activity against Escherichia coli MRAE33 after 18 hrs in presence of ciprofloxacin by checkerboard method; format: functional; conditions: MRAE33, 18 h; how it was run: as §3
Escherichia coli [11] = assay: Synergistic antibacterial activity against Escherichia coli MRC17 assessed as ciprofloxacin MIC at 16 to 1024 ug/mL after 18 hrs by checkerboard method; format: functional; conditions: MRC17, 18 h; how it was run: as §3
Escherichia coli [12] = assay: Synergistic antibacterial activity against Escherichia coli MRC17 assessed as fractional inhibitory concentration index after 18 hrs in presence of ciprofloxacin by checkerboard method; format: functional
How it was run: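 Checkerboard combination against MDR E. coli. Test agent gradient 1024–16 µg/mL crossed with ciprofloxacin 128–2 µg/mL in Mueller-Hinton broth. Wells were inoculated with a 5 × 10⁵ CFU/mL suspension and incubated 18 h at 37 °C. Interaction was expressed as the fractional inhibitory concentration index (FICI).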

Escherichia coli [13] = assay: Synergistic antibacterial activity against Escherichia coli MRAE33 assessed as fractional inhibitory concentration index after 18 hrs in presence of ciprofloxacin by checkerboard method; format: functional; how it was run: as §3
Escherichia coli [14] = assay: Bactericidal activity against Escherichia coli at sub-MIC after 22 hrs by spectrophotometric analysis; format: functional, organism-based
How it was run: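 Growth kinetics in 50 mL nutrient broth seeded at approx. 2×10⁶ cells/mL, compound at 2MIC, MIC and ½MIC, 37 °C at 160 rpm. Ciprofloxacin 10 µg/mL as positive control. 1 mL aliquots taken every 2 h from 0 to 22 h. Turbidity read at 600 nm and OD plotted against time.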

Enterococcus faecalis = assay: Anti-biofilm activity against Enterococcus faecalis after 24 hrs by XTT assay; format: functional, organism-based
How it was run: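 Biofilm XTT reduction assay: serial dilutions 1000 to 7.8 µg/mL in tryptic soy broth, inoculum approx. 5×10⁵ CFU/mL, 37 °C for 24 h static. Non-adherent cells removed by PBS wash, XTT added, 90 min at 37 °C in dark, absorbance at 490 nm. IC50 (50% inhibition of biofilm formation) read from dose-response curves.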

Escherichia coli [15] = assay: Anti-biofilm activity against Escherichia coli assessed as poor cell density at 2MIC after 24 hrs by SEM analysis; format: functional, organism-based

SMILES: Cc1c(C(=O)/C=C(\O)C(=O)N[C@H](C)C(=O)O)oc2ccc(Br)cc12
- inhibition [1]: 87.7%
- Ki [2]: 28.3 µM
- MIC (Pseudomonas aeruginosa): 250 µg/mL (≈ 631 µM)
- MIC (Salmonella typhimurium): 500 µg/mL (≈ 1260 µM)
- MIC (Klebsiella pneumoniae): 500 µg/mL (≈ 1260 µM)
- MIC (Escherichia coli [3]): 62.5 µg/mL (≈ 158 µM)
- Activity (Escherichia coli [4]): 100%
- Activity (Escherichia coli [5]): 100%
- Activity (Escherichia coli [6]): Active
- ICmax (Escherichia coli [7]): 1024 µg/mL
- MIC (Escherichia coli [7]; Escherichia coli, MRAE33): 1020 µg/mL (≈ 2580 µM)
- ICmax (Escherichia coli [8]): 1024 µg/mL
- MIC (Escherichia coli [9]): 512 µg/mL
- MIC (Escherichia coli [10]): 16 µg/mL
- MIC (Escherichia coli [11]): 64 µg/mL
- fractional inhibitory concentration index (FICI) (Escherichia coli [12]): 1.5
- fractional inhibitory concentration index (FICI) (Escherichia coli [13]): 1.0156
- Activity (Escherichia coli [14]): Active
- IC50 (Enterococcus faecalis): 1240 µg/mL (≈ 3140 µM)
- Activity (Escherichia coli [15]): Active
